Measured values: article PMC6217956 (The FEBS journal, 2016)

Assays:
Type in all cases: binding
[1] = target: T1, C-terminal truncated PTN (residues 1 to 114) (Homo sapiens, UniProt P21246); test: Immobilized CSA and CSE ELISA of C-terminal truncated PTN; conditions: immobilized native CS, biotinylated truncated PTN (residues 1 to 114)
T1 sequence (P21246 33-146): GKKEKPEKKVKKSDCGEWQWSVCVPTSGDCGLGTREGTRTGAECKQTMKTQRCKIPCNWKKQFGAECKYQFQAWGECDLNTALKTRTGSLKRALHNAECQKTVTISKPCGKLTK
In short: (§1)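 Human PTN (wild type or residues 1–114) was expressed in E. coli Origami B (DE3), purified on a heparin column, and biotinylated by EDC coupling to amine-PEG-biotin (MES pH 5.5). CSA or CSE was EDC/NHS-crosslinked overnight to poly-L-lysine-coated amine plates, then blocked with 5% BSA for 1.5 h. PTN at 2.5–0.015 μg/ml, 1 h; streptavidin-HRP 1 h; TMB; HCl stop; A450. Kd by 1:1 Langmuir fit; ≥3 runs, triplicate points.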

wild type PTN = target: T2, wild type PTN (Homo sapiens, UniProt P21246); test: Immobilized CSA and CSE ELISA of wild type PTN; conditions: immobilized native CS, biotinylated wild type PTN, Langmuir isotherm 1:1
T2 sequence (P21246 33-168): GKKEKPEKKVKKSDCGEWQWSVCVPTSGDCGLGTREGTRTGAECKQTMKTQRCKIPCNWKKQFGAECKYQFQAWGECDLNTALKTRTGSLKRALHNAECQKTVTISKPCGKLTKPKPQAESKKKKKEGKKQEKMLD
In short: as §1

PTN = target: T3, PTN (Homo sapiens, UniProt P21246); test: PRE control experiment with 4-hydroxy-TEMPO; conditions: under the condition of the PRE experiments
T3 sequence (P21246 33-168): T2 sequence (P21246 33-168)

Compound | Kd [1] | Kd (wild type PTN) | non-specific interactions between the TEMPO moiety and PTN (PTN)
Chondroitin Sulfate E [CSE] | four to five | four to five | –
Chondroitin Sulfate A [CSA] | failed to bind | ~17 nM | –
CC1(C)CC(O)CC(C)(C)N1[O] [4-hydroxy-TEMPO] | – | – | no non-specific interactions
